Results taken from ChEMBL document CHEMBL4665656, “Toxicity, bioactivity, release of HS in vivo and pharmaco-kinetics of HS-donors with thiophosphamide structure” (Eur J Med Chem, 2019).
The source made the active and inactive calls. No cut-off for these calls is given here.

Key:
[1] = Cytotoxicity against rat H9C2 cells assessed as cell viability at 100 uM measured after 24 hrs by MTT assay; type: cell-based; details: read-out: Activity
[2] = Induction of H2S generation assessed as half life at 150 uM incubated at 37 degC and pH 8 by fluorescence spectrophotometry; type: functional
Method in brief: (§1)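 Donor at 150 µM final, mixed with 200 µM sulfonyl-azide fluorescent probe in buffer/acetonitrile (1:9) at set pH. Cuvette held in a water bath at 22 °C or 37 °C, with fluorescence read three times at intervals. H2S was quantified from a Na2S standard curve (0–200 µM, probe 200 µM).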

[3] = Kinetic Solubility of compound; type: physicochemical
[4] = Induction of H2S generation assessed as Cmax at 150 uM incubated at 22 degC and pH 7.4 by fluorescence spectrophotometry; type: functional; method in brief: as §1
[5] = Induction of H2S generation assessed as half life at 150 uM incubated at 37 degC and pH 7.4 by fluorescence spectrophotometry; type: functional; method in brief: as §1
[6] = Induction of H2S generation assessed as half life at 150 uM incubated at 22 degC and pH 8 by fluorescence spectrophotometry; type: functional; method in brief: as §1
HeLa = test: Cytotoxicity in human HeLa cells assessed as growth inhibition incubated for 24 hrs by MTT assay; type: functional, cell-based
Method in brief: (§2)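 Cells were grown in RPMI 1640 with 10% FBS at 37 °C and 10% CO2, seeded at 6×10^3 cells/well. Exposure was 24 h, with viability by MTT, in triplicate cultures. IC50 was reported as mean ± SD.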

[7] = Induction of H2S generation assessed as Cmax Induction of H2S generation assessed as Cmax at 150 uM incubated at 37 degC and pH 8 by fluorescence spectrophotometry; type: functional; method in brief: as §1
[8] = Induction of H2S generation assessed as half life at 150 uM incubated at 22 degC and pH 5 by fluorescence spectrophotometry; type: functional; method in brief: as §1
[9] = Induction of H2S generation assessed as half life at 150 uM incubated at 22 degC and pH 7.4 by fluorescence spectrophotometry; type: functional; method in brief: as §1
HepG2 = test: Cytotoxicity in human HePG2 cells assessed as growth inhibition incubated for 24 hrs by MTT assay; type: functional, cell-based; details: HepG2, 24 h; method in brief: as §2
[10] = Induction of H2S generation assessed as Cmax at 150 uM incubated at 22 degC and pH 1.2 by fluorescence spectrophotometry; type: functional; method in brief: as §1
[11] = Induction of H2S generation assessed as Cmax at 150 uM incubated at 37 degC and pH 5 by fluorescence spectrophotometry; type: functional; method in brief: as §1
[12] = Cytotoxicity against mouse RAW264.7 cells assessed as cell viability at 20 to 100 microM after 24 hrs by MTT assay; type: cell-based; details: dose 20-100 µM, read-out: Activity
Method in brief: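 RAW264.7 macrophages in high-glucose DMEM with 10% heat-inactivated FBS, 37 °C, 5% CO2. LPS 1 µg/mL with or without compound (20 and 100 µM) for 24 h. Then MTT 4 h, formazan dissolved in DMSO, A570, expressed as % of control.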

RAW264.7 [13] = test: Anti-inflammatory activity in mouse RAW264.7 cells assessed as inhibition of LPS-induced IL-10 production at 20 uM preincubated for 4 hr followed by LPS addition and measured after 24 hrs; type: functional, cell-based
Method in brief: (§3)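 RAW264.7 cells given LPS 1 µg/mL with compound for 24 h, then lysed in RIPA and centrifuged. Protein was set to 0.1 mg/mL by BCA and mouse cytokine levels measured by sandwich ELISA kit. Four parallel groups, mean ± SD.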

RAW264.7 [14] = test: Anti-inflammatory activity in mouse RAW264.7 cells assessed as inhibition of LPS-induced TNFalpha production at 20 uM preincubated for 4 hr followed by LPS addition and measured after 24 hrs relative to control; type: functional, cell-based; method in brief: as §3
[15] = Induction of H2S generation assessed as Cmax at 150 uM incubated at 37 degC and pH 1.2 by fluorescence spectrophotometry; type: functional; method in brief: as §1
[16] = Solubility of compound in water; type: physicochemical; details: buffer
[17] = Induction of H2S generation assessed as Cmax at 150 uM incubated at 22 degC and pH 8 by fluorescence spectrophotometry; type: functional; method in brief: as §1
[18] = Induction of H2S generation assessed as half life at 150 uM incubated at 37 degC and pH 1.2 by fluorescence spectrophotometry; type: functional; method in brief: as §1
MCF7 = test: Cytotoxicity in human MCF-7 cells assessed as growth inhibition incubated for 24 hrs by MTT assay; type: functional, cell-based; details: MCF7, 24 h; method in brief: as §2
A549 = test: Cytotoxicity in human A549 cells assessed as growth inhibition incubated for 24 hrs by MTT assay; type: functional, cell-based; details: A549, 24 h; method in brief: as §2
[19] = Induction of H2S generation assessed as Cmax Induction of H2S generation assessed as Cmax at 150 uM incubated at 37 degC and pH 7.4 by fluorescence spectrophotometry; type: functional; method in brief: as §1
HT-29 = test: Cytotoxicity in human HT-29 cells assessed as growth inhibition incubated for 24 hrs by MTT assay; type: functional, cell-based; details: HT-29, 24 h; method in brief: as §2
RAW264.7 [20] = test: Anti-inflammatory activity in mouse RAW264.7 cells assessed as inhibition of LPS-induced NO production preincubated for 4 hr followed by LPS addition and measured after 24 hrs relative to control; type: functional, cell-based; details: dose 100.0 µM, time 28.0 hrs
Method in brief: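 RAW264.7 cells exposed to LPS 1 µg/mL with compound (20 and 100 µM) for 24 h. Nitrite in medium measured by Griess reagent, […], against a sodium nitrite standard curve (0–100 µM). Four parallel groups, mean ± SD.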

[21] = Induction of H2S generation assessed as half life at 150 uM incubated at 22 degC and pH 1.2 by fluorescence spectrophotometry; type: functional; method in brief: as §1
[22] = Induction of H2S generation assessed as half life at 150 uM incubated at 37 degC and pH 5 by fluorescence spectrophotometry; type: functional; method in brief: as §1
WI-38 = test: Cytotoxicity in human W138 cells assessed as growth inhibition incubated for 24 hrs by MTT assay; type: cell-based; details: WI-38, 24 h; method in brief: as §2

For `O=C([O-])CNP([O-])(=S)c1ccccc1.[Li+].[Li+]` (stereo not drawn), the viability at 24 h, 100 µM [1] was greater than 90%, the T1/2 [2] was 5.57 min and the Kinetic_solubility [3] was “Soluble”. For the same molecule, the Cmax [4] was 99.5 µM, the T1/2 [5] was 3.66 min and the T1/2 [6] was 6.44 min. The IC50 (HeLa) was 913 µM, the Cmax [7] was 101 µM and the T1/2 [8] was 3.19 min. The T1/2 [9] was 4.93 min, the IC50 (HepG2) was 771 µM and the Cmax [10] was 101 µM. For the same molecule, the Cmax [11] was 103 µM, the viability at 24 h [12] was 70% and the Activity (RAW264.7 [13]) was “Active”. For the same molecule, the Activity (RAW264.7 [14]) was “Active”, the Cmax [15] was 103 µM and the solubility [16] was “Soluble”. The Cmax [17] was 99.4 µM, the T1/2 [18] was 2.17 min and the IC50 (MCF7) was 876 µM. The IC50 (A549) was 378 µM, the Cmax [19] was 102 µM and the IC50 (HT-29) was 912 µM. The Activity (RAW264.7 [20]) was “Dose-dependent effect”, the T1/2 [21] was 2.94 min and the T1/2 [22] was 2.41 min. The IC50 (WI-38) was 508 µM.
